# Experimental data collected from several papers.
# Target: Serine/threonine-protein kinase haspin (HASPIN, Homo sapiens, UniProt Q8TF76)
# One construct used (Q8TF76 1-798): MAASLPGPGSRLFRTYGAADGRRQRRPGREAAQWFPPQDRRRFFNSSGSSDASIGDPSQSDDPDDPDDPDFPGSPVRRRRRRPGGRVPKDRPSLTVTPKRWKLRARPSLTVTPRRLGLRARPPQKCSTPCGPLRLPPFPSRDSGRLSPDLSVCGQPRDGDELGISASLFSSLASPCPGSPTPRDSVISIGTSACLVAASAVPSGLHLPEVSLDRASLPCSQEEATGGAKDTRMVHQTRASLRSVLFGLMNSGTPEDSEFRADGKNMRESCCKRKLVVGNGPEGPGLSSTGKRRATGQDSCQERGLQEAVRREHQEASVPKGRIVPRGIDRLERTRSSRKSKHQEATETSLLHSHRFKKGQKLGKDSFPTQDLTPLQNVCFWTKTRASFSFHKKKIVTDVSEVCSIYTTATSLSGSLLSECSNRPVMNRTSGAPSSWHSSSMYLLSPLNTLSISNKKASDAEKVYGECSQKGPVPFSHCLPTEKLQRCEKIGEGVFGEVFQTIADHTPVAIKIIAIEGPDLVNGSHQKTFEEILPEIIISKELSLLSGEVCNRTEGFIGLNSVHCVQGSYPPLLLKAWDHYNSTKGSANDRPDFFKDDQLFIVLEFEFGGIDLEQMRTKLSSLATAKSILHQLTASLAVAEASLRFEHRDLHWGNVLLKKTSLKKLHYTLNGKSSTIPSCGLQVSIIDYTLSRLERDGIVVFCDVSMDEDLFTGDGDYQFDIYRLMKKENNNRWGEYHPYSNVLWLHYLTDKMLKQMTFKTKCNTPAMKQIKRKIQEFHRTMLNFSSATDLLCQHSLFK
SMILES,assay,conditions,remaining binding [%]
O=C(c1ccc(Nc2ncc(Cl)c(-c3cc4ccccc4s3)n2)cc1)N1CCC(N2CCCC2)CC1,"binding, competition with immobilised ligand",1 µM,67
COc1ccnn2ncc(-c3ccnc(N(C)C)n3)c12,binding,1 µM,1.8
O=C(Nc1cnc(Oc2ccc(F)cc2)nc1)N1CCc2ncccc2[C@@H]1c1ccc(F)cc1,"cell-free assay, competition with immobilised ligand",1 µM,93
O=C(c1ccc(Nc2nccc(-c3cc4ccccc4s3)n2)cc1)N1CCC(N2CCCC2)CC1,"binding, competition with immobilised ligand",1 µM,64
N[C@H]1CCN(c2nccc(-c3cnn4ncccc34)n2)C1,binding,1 µM,0.4
O=C(NCC1CCOCC1)c1n[nH]cc1NC(=O)c1c(F)cccc1F,"binding, competition with immobilised ligand",1 µM,88
COc1ncc2cc3ccccc3nc2c1C#N,"cell-free assay, competition with immobilised ligand",5 µM,51
CS(=O)(=O)N1CCCC(NC(=O)[C@H](CCC2CCCCC2)NC(=O)c2ccc(CNc3ncnc4c3nnn4-c3ccccc3)cc2)C1 (stereo partly shown),"cell-free assay, competition with immobilised ligand",0.1 µM,100
CN(CCCC(F)(F)F)c1nccc(-c2cnn3ncccc23)n1,binding,1 µM,11
CCN1CCN(Cc2ccc(C(=O)Nc3ccc(C)c(Oc4ccc5c(c4)CC(=O)N5)c3)cc2C(F)(F)F)CC1,"binding, competition with immobilised ligand",1 µM,100
CNC(=O)[C@@H]1CC[C@@H](n2c(-c3ccc4cnccc4c3)nc3ccc(C(=O)NCc4cccc(C(N)=O)c4)cc32)C1,"binding, competition with immobilised ligand",1 µM,99
CN(C)c1nccc(-c2cnc3ncccn23)n1,binding,1 µM,2.8
CCS(=O)(=O)c1cc2cc(C[C@@](O)(CC(C)(C)c3ccc(F)cc3C(N)=O)C(F)(F)F)[nH]c2cn1,"cell-free assay, competition with immobilised ligand",1 µM,80
C[C@@H]1CCN(c2nccc(-c3cnn4ncccc34)n2)C1,binding,1 µM,2
CCC(=O)N[C@@H]1CC[C@H](C(=O)N(C)c2ccc(-c3nc4ccccc4o3)cc2)C1,"cell-free assay, competition with immobilised ligand",1 µM,100
O=C(NCCCN1CCOCC1)c1ccc(Nc2ncc(Cl)c(-c3ccc(Cl)s3)n2)cc1,"binding, competition with immobilised ligand",1 µM,51
Cc1cc(NC(=O)c2cccc(S(F)(F)(F)(F)F)c2)cc(-n2ccn3nc(-c4cccnc4)cc23)c1,"cell-free assay, competition with immobilised ligand",1 µM,70.9
Nc1ncc2c(n1)-c1c([nH]c3ccc(C#CC4CC4)cc13)CCCC2,"binding, competition with immobilised ligand",1 µM,100
NS(=O)(=O)c1cc(NC(=O)Cc2ccccc2)ccc1Oc1cccc(Cl)c1,"cell-free assay, competition with immobilised ligand",1 µM,100
C[C@@H](c1ccc(-n2cnc3c(N)ncnc32)cc1)N1CCc2nn(C)c(Cc3ccccc3)c2C1=O,"binding, competition with immobilised ligand",0.1 µM,79
CSc1cccnc1N1CCN(Cc2nc3ccccc3[nH]2)CC1,"cell-free assay, competition with immobilised ligand",1 µM,100
CN(c1nccc(-c2cnn3ncccc23)n1)C1CC1,binding,1 µM,18
